Converted amounts (≈) assume the structure as drawn.
Experiments:
Format in all cases: functional
[1] = tested on: Pseudomonas aeruginosa; assay: Selectivity index, ratio of MIC for against IMP-4 producing Pseudomonas aeruginosa isolate 209471 to MIC for against IMP-4 producing Pseudomonas aeruginosa isolate 209471 in presence of BPL
[2] = tested on: Klebsiella pneumoniae; assay: Antibacterial activity against KPC-2 producing Klebsiella pneumoniae isolate 209735 after 18 hrs by CLSI broth microdilution method; conditions: isolate 209735, 18 h
[3] = tested on: Pseudomonas aeruginosa; assay: Selectivity index, ratio of MIC for against IMP-4 producing Pseudomonas aeruginosa isolate 209321 to MIC for against IMP-4 producing Pseudomonas aeruginosa isolate 209321 in presence of BPL
[4] = tested on: Klebsiella pneumoniae; assay: Antibacterial activity against KPC-2 producing Klebsiella pneumoniae isolate 212423 after 18 hrs in presence of BPL by CLSI broth microdilution method; conditions: isolate 212423, 18 h
Summary of the method: (§1)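 CLSI broth microdilution against clinical isolates (ESBL E. coli, KPC-2 MDR K. pneumoniae, IMP-4 MDR P. aeruginosa; five per species). Iron limitation: Mueller-Hinton broth supplemented with 16 mg/liter 2,2'-bipyridyl to complex iron and induce iron uptake systems. Read-out: MIC.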

[5] = tested on: Escherichia coli; assay: Antibacterial activity against extended-spectrum beta-lactamase producing Escherichia coli isolate 106342 after 18 hrs in presence of BPL by CLSI broth microdilution method; conditions: isolate 106342, 18 h; summary of the method: as §1
[6] = tested on: Escherichia coli; assay: Antibacterial activity against extended-spectrum beta-lactamase producing Escherichia coli isolate 209285 after 18 hrs by CLSI broth microdilution method; conditions: isolate 209285, 18 h
[7] = tested on: Escherichia coli; assay: Antibacterial activity against extended-spectrum beta-lactamase producing Escherichia coli isolate 212648 after 18 hrs in presence of BPL by CLSI broth microdilution method; conditions: isolate 212648, 18 h; summary of the method: as §1
[8] = tested on: Escherichia coli; assay: Selectivity index, ratio of MIC for against extended-spectrum beta-lactamase producing Escherichia coli isolate 106342 to MIC for extended-spectrum beta-lactamase producing Escherichia coli isolate 106342 in presence of BPL
[9] = tested on: Klebsiella pneumoniae; assay: Antibacterial activity against KPC-2 producing Klebsiella pneumoniae isolate 212232 after 18 hrs in presence of BPL by CLSI broth microdilution method; conditions: isolate 212232, 18 h; summary of the method: as §1
[10] = tested on: Escherichia coli; assay: Antibacterial activity against extended-spectrum beta-lactamase producing Escherichia coli isolate 209285 after 18 hrs in presence of BPL by CLSI broth microdilution method; conditions: isolate 209285, 18 h; summary of the method: as §1
[11] = tested on: Klebsiella pneumoniae; assay: Antibacterial activity against KPC-2 producing Klebsiella pneumoniae isolate 209632 after 18 hrs in presence of BPL by CLSI broth microdilution method; conditions: isolate 209632, 18 h; summary of the method: as §1
[12] = tested on: Escherichia coli; assay: Antibacterial activity against extended-spectrum beta-lactamase producing Escherichia coli isolate 208687 after 18 hrs in presence of BPL by CLSI broth microdilution method; conditions: isolate 208687, 18 h; summary of the method: as §1
[13] = tested on: Klebsiella pneumoniae; assay: Selectivity index, ratio of MIC for against KPC-2 producing Klebsiella pneumoniae isolate 209632 to MIC for against KPC-2 producing Klebsiella pneumoniae isolate 209632 in presence of BPL
[14] = tested on: Escherichia coli; assay: Selectivity index, ratio of MIC for against extended-spectrum beta-lactamase producing Escherichia coli isolate 208687 to MIC for extended-spectrum beta-lactamase producing Escherichia coli isolate 208687 in presence of BPL
[15] = tested on: Pseudomonas aeruginosa; assay: Antibacterial activity against IMP-4 producing Pseudomonas aeruginosa isolate 209321 after 18 hrs in presence of BPL by CLSI broth microdilution method; conditions: isolate 209321, 18 h; summary of the method: as §1
[16] = tested on: Klebsiella pneumoniae; assay: Selectivity index, ratio of MIC for against KPC-2 producing Klebsiella pneumoniae isolate 212423 to MIC for against KPC-2 producing Klebsiella pneumoniae isolate 212423 in presence of BPL
[17] = tested on: Klebsiella pneumoniae; assay: Selectivity index, ratio of MIC for against KPC-2 producing Klebsiella pneumoniae isolate 212229 to MIC for against KPC-2 producing Klebsiella pneumoniae isolate 212229 in presence of BPL
[18] = tested on: Pseudomonas aeruginosa; assay: Selectivity index, ratio of MIC for against IMP-4 producing Pseudomonas aeruginosa isolate 208247 to MIC for against IMP-4 producing Pseudomonas aeruginosa isolate 208247 in presence of BPL
[19] = tested on: Pseudomonas aeruginosa; assay: Antibacterial activity against IMP-4 producing Pseudomonas aeruginosa isolate 212886 after 18 hrs by CLSI broth microdilution method; conditions: isolate 212886, 18 h
[20] = tested on: Pseudomonas aeruginosa; assay: Antibacterial activity against IMP-4 producing Pseudomonas aeruginosa isolate 209321 after 18 hrs by CLSI broth microdilution method; conditions: isolate 209321, 18 h
[21] = tested on: Klebsiella pneumoniae; assay: Antibacterial activity against KPC-2 producing Klebsiella pneumoniae isolate 212229 after 18 hrs in presence of BPL by CLSI broth microdilution method; conditions: isolate 212229, 18 h; summary of the method: as §1
[22] = tested on: Escherichia coli; assay: Antibacterial activity against extended-spectrum beta-lactamase producing Escherichia coli isolate 106342 after 18 hrs by CLSI broth microdilution method; conditions: isolate 106342, 18 h
[23] = tested on: Pseudomonas aeruginosa; assay: Selectivity index, ratio of MIC for against IMP-4 producing Pseudomonas aeruginosa isolate 207272 to MIC for against IMP-4 producing Pseudomonas aeruginosa isolate 207272 in presence of BPL
[24] = tested on: Pseudomonas aeruginosa; assay: Antibacterial activity against IMP-4 producing Pseudomonas aeruginosa isolate 208247 after 18 hrs by CLSI broth microdilution method; conditions: isolate 208247, 18 h
[25] = tested on: Pseudomonas aeruginosa; assay: Selectivity index, ratio of MIC for against IMP-4 producing Pseudomonas aeruginosa isolate 212886 to MIC for against IMP-4 producing Pseudomonas aeruginosa isolate 212886 in presence of BPL
[26] = tested on: Pseudomonas aeruginosa; assay: Antibacterial activity against IMP-4 producing Pseudomonas aeruginosa isolate 209471 after 18 hrs by CLSI broth microdilution method; conditions: isolate 209471, 18 h
[27] = tested on: Escherichia coli; assay: Selectivity index, ratio of MIC for against extended-spectrum beta-lactamase producing Escherichia coli isolate 209285 to MIC for extended-spectrum beta-lactamase producing Escherichia coli isolate 209285 in presence of BPL
[28] = tested on: Escherichia coli; assay: Antibacterial activity against Escherichia coli isolate 210737 after 18 hrs by CLSI broth microdilution method; conditions: isolate 210737, 18 h
[29] = tested on: Pseudomonas aeruginosa; assay: Antibacterial activity against IMP-4 producing Pseudomonas aeruginosa isolate 207272 after 18 hrs in presence of BPL by CLSI broth microdilution method; conditions: isolate 207272, 18 h; summary of the method: as §1
[30] = tested on: Escherichia coli; assay: Antibacterial activity against extended-spectrum beta-lactamase producing Escherichia coli isolate 208687 after 18 hrs by CLSI broth microdilution method; conditions: isolate 208687, 18 h
[31] = tested on: Klebsiella pneumoniae; assay: Selectivity index, ratio of MIC for against KPC-2 producing Klebsiella pneumoniae isolate 209735 to MIC for against KPC-2 producing Klebsiella pneumoniae isolate 209735 in presence of BPL
[32] = tested on: Klebsiella pneumoniae; assay: Selectivity index, ratio of MIC for against KPC-2 producing Klebsiella pneumoniae isolate 212232 to MIC for against KPC-2 producing Klebsiella pneumoniae isolate 212232 in presence of BPL
[33] = tested on: Klebsiella pneumoniae; assay: Antibacterial activity against KPC-2 producing Klebsiella pneumoniae isolate 209735 after 18 hrs in presence of BPL by CLSI broth microdilution method; conditions: isolate 209735, 18 h; summary of the method: as §1
[34] = tested on: Escherichia coli; assay: Selectivity index, ratio of MIC for against extended-spectrum beta-lactamase producing Escherichia coli isolate 212648 to MIC for extended-spectrum beta-lactamase producing Escherichia coli isolate 212648 in presence of BPL
[35] = tested on: Pseudomonas aeruginosa; assay: Antibacterial activity against IMP-4 producing Pseudomonas aeruginosa isolate 209471 after 18 hrs in presence of BPL by CLSI broth microdilution method; conditions: isolate 209471, 18 h; summary of the method: as §1
[36] = tested on: Escherichia coli; assay: Antibacterial activity against extended-spectrum beta-lactamase producing Escherichia coli isolate 212648 after 18 hrs by CLSI broth microdilution method; conditions: isolate 212648, 18 h
[37] = tested on: Klebsiella pneumoniae; assay: Antibacterial activity against KPC-2 producing Klebsiella pneumoniae isolate 209632 after 18 hrs by CLSI broth microdilution method; conditions: isolate 209632, 18 h
[38] = tested on: Klebsiella pneumoniae; assay: Antibacterial activity against KPC-2 producing Klebsiella pneumoniae isolate 212423 after 18 hrs by CLSI broth microdilution method; conditions: isolate 212423, 18 h
[39] = tested on: Klebsiella pneumoniae; assay: Antibacterial activity against KPC-2 producing Klebsiella pneumoniae isolate 212232 after 18 hrs by CLSI broth microdilution method; conditions: isolate 212232, 18 h
[40] = tested on: Pseudomonas aeruginosa; assay: Antibacterial activity against IMP-4 producing Pseudomonas aeruginosa isolate 212886 after 18 hrs in presence of BPL by CLSI broth microdilution method; conditions: isolate 212886, 18 h; summary of the method: as §1
[41] = tested on: Escherichia coli; assay: Selectivity index, ratio of MIC for against Escherichia coli isolate 210737 to MIC for Escherichia coli isolate 210737 in presence of BPL
[42] = tested on: Pseudomonas aeruginosa; assay: Antibacterial activity against IMP-4 producing Pseudomonas aeruginosa isolate 207272 after 18 hrs by CLSI broth microdilution method; conditions: isolate 207272, 18 h
[43] = tested on: Escherichia coli; assay: Antibacterial activity against Escherichia coli isolate 210737 after 18 hrs in presence of BPL by CLSI broth microdilution method; conditions: isolate 210737, 18 h; summary of the method: as §1
[44] = tested on: Klebsiella pneumoniae; assay: Antibacterial activity against KPC-2 producing Klebsiella pneumoniae isolate 212229 after 18 hrs by CLSI broth microdilution method; conditions: isolate 212229, 18 h
[45] = tested on: Pseudomonas aeruginosa; assay: Antibacterial activity against IMP-4 producing Pseudomonas aeruginosa isolate 208247 after 18 hrs in presence of BPL by CLSI broth microdilution method; conditions: isolate 208247, 18 h; summary of the method: as §1

MIC [2]: > 64 µg/mL
MIC [4]: > 64 µg/mL
MIC [5]: 16 µg/mL
MIC [6]: 32 µg/mL (≈ 43.2 µM)
MIC [7]: 16 µg/mL
MIC [9]: 16 µg/mL
MIC [10]: 16 µg/mL
MIC [11]: > 64 µg/mL
MIC [12]: 4 µg/mL
MIC [15]: 32 µg/mL
MIC [19]: > 64 µg/mL
MIC [20]: 64 µg/mL (≈ 86.4 µM)
MIC [21]: > 64 µg/mL
MIC [22]: 16 µg/mL (≈ 21.6 µM)
MIC [24]: 64 µg/mL (≈ 86.4 µM)
MIC [26]: > 64 µg/mL
MIC [28]: 16 µg/mL (≈ 21.6 µM)
MIC [29]: 64 µg/mL
MIC [30]: 32 µg/mL (≈ 43.2 µM)
MIC [33]: > 64 µg/mL
MIC [35]: > 64 µg/mL
MIC [36]: 32 µg/mL (≈ 43.2 µM)
MIC [37]: > 64 µg/mL
MIC [38]: > 64 µg/mL
MIC [39]: > 64 µg/mL
MIC [40]: > 64 µg/mL
MIC [42]: 64 µg/mL (≈ 86.4 µM)
MIC [43]: 8 µg/mL
MIC [44]: > 64 µg/mL
MIC [45]: 64 µg/mL
SMILES: CC(C)C(O/N=C(\C(=O)N[C@@H]1C(=O)N(S(=O)(=O)O)[C@@H]1COC(=O)CNC(=O)c1cc(=O)c(O)c[nH]1)c1csc(N)n1)c1cc(=O)c(O)cn1O (stereo not given in full)
Selectivity Index [1]: 1 - 2
Selectivity Index [3]: 2
Selectivity Index [8]: 1
Selectivity Index [13]: 4
Selectivity Index [14]: 8
Selectivity Index [16]: 4
Selectivity Index [17]: 4
Selectivity Index [18]: 1
Selectivity Index [23]: 1
Selectivity Index [25]: 1 - 2
Selectivity Index [27]: 2
Selectivity Index [31]: 4
Selectivity Index [32]: >4
Selectivity Index [34]: 2
Selectivity Index [41]: 2
